Results from ChEMBL document CHEMBL3779815, “Synthesis of newer 1,2,3-triazole linked chalcone and flavone hybrid compounds and evaluation of their antimicrobial and cytotoxic activities” (Eur J Med Chem, 2016).
Converted amounts (≈) assume the structure as drawn.

Assays:
Staphylococcus aureus = assay: Antibacterial activity against Staphylococcus aureus […] after 18 to 24 hrs by micro-dilution method; assay type: functional
Enterococcus faecalis = assay: Antibacterial activity against Enterococcus faecalis ATCC 29212 after 18 to 24 hrs by micro-dilution assay; assay type: functional
Escherichia coli = assay: Antibacterial activity against Escherichia coli ATCC 35218 after 18 to 24 hrs by micro-dilution method; assay type: functional
Pseudomonas aeruginosa = assay: Antibacterial activity against Pseudomonas aeruginosa […] after 18 to 24 hrs by micro-dilution method; assay type: functional
Shigella boydii = assay: Antibacterial activity against Shigella boydii clinical isolate after 18 to 24 hrs by micro-dilution method; assay type: functional
Klebsiella pneumoniae = assay: Antibacterial activity against Klebsiella pneumoniae ATCC 27736 after 18 to 24 hrs by micro-dilution method; assay type: functional
Candida albicans [1] = assay: Antifungal activity against Candida albicans ATCC 90028 after 18 to 24 hrs by micro-dilution method; assay type: functional
Summary of the method: (§1)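 Microdilution MIC run as the antibacterial protocol but on Sabouraud dextrose […] pH 7.3±0.2; compounds 100 to 0.78 μg/mL in twofold steps; saline-prepared inocula 1-2 × 10⁷ cfu/mL, 0.01 mL added; 37 °C aerobic, 18-24 h; MIC read as lowest concentration without visible growth or turbidity; fluconazole reference.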

Candida albicans [2] = assay: Antifungal activity against Candida albicans clinical isolate after 18 to 24 hrs by micro-dilution method; assay type: functional; summary of the method: as §1
Candida tropicalis = assay: Antifungal activity against Candida tropicalis ATCC 750 after 18 to 24 hrs by micro-dilution method; assay type: functional; summary of the method: as §1
Candida parapsilosis = assay: Antifungal activity against Candida parapsilosis ATCC 22019 after 18 to 24 hrs by micro-dilution method; assay type: functional; conditions: Lodderomyces parapsilosis; summary of the method: as §1
Cryptococcus neoformans = assay: Antifungal activity against Cryptococcus neoformans clinical isolate after 18 to 24 hrs by micro-dilution method; assay type: functional; summary of the method: as §1
Arthrodermataceae = assay: Antifungal activity against Dermatophyte clinical isolate after 18 to 24 hrs by micro-dilution method; assay type: functional; summary of the method: as §1
Aspergillus niger = assay: Antifungal activity against Aspergillus niger clinical isolate after 18 to 24 hrs by micro-dilution method; assay type: functional; summary of the method: as §1
Aspergillus fumigatus = assay: Antifungal activity against Aspergillus fumigatus clinical isolate after 18 to 24 hrs by micro-dilution method; assay type: functional; summary of the method: as §1
Plasmodium falciparum = assay: Antimalarial activity against erythrocytic stage of chloroquine sensitive Plasmodium falciparum 3D7 assessed as inhibition of parasitemia after 48 hrs by Giemsa staining based microscopic analysis; assay type: functional, organism-based; conditions: 3D7, 48 h
Summary of the method: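 Asynchronous culture on human O⁺ erythrocytes, 1-1.5% parasitemia, 4% hematocrit, RPMI-1640 with HEPES, NaHCO₃, glutamine, gentamycin, Albumax II; drug 0.10-100 μg/mL, 48 h, 37 °C, medium changed at 24 h; triplicate wells; Giemsa thin smears, about 4,000 erythrocytes counted at 1,000X; % parasitemia inhibition versus control gives IC50.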

[3] = Cytotoxicity against human HuH7 cells after 72 hrs by MTT assay; assay type: cell-based, Huh-7
Summary of the method: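 Huh-7 cells, 4 × 10³/well in DMEM with 10% FBS and penicillin-streptomycin-glutamine; eight 2-fold dilutions 100-0.78 μg/mL, 72 h; MTT added 2-4 h, then isopropanol/Triton X-100/HCl solubilization 2 h dark, RT; absorbance 570 nm; CC50 as mean of at least two experiments in duplicate.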

Compound `COc1cc(O)c(C(=O)/C=C/c2ccc(OCc3cn(-c4ccccc4Cl)nn3)c(OC)c2)c(OC)c1` has an MIC (Staphylococcus aureus) of 12.5 µg/mL (≈ 23.9 µM), an MIC (Enterococcus faecalis) of 6.25 µg/mL (≈ 12 µM) and an MIC (Escherichia coli) of 6.25 µg/mL (≈ 12 µM). The MIC (Pseudomonas aeruginosa) was 12.5 µg/mL (≈ 23.9 µM), the MIC (Shigella boydii) was 6.25 µg/mL (≈ 12 µM) and the MIC (Klebsiella pneumoniae) was 25 µg/mL (≈ 47.9 µM). For the same compound, the MIC (Candida albicans [1]) was greater than 100 µg/mL, the MIC (Candida albicans [2]) was greater than 100 µg/mL and the MIC (Candida tropicalis) was greater than 100 µg/mL. The MIC (Candida parapsilosis) was greater than 100 µg/mL, the MIC (Cryptococcus neoformans) was greater than 100 µg/mL and the MIC (Arthrodermataceae) was greater than 100 µg/mL. The MIC (Aspergillus niger) was greater than 100 µg/mL, the MIC (Aspergillus fumigatus) was greater than 100 µg/mL and the IC50 (Plasmodium falciparum) was 6.78 µg/mL (≈ 13 µM). For the same compound, the CC50 at 72 h [3] was greater than 100 µg/mL.

With `COc1cc(OC)c2c(=O)cc(-c3ccc(OCc4cn(-c5ccc(F)cc5F)nn4)c(OCc4cn(-c5ccc(F)cc5F)nn4)c3)oc2c1` the MIC (Staphylococcus aureus) was greater than 100 µg/mL, the MIC (Enterococcus faecalis) was 100 µg/mL (≈ 143 µM) and the MIC (Escherichia coli) was greater than 100 µg/mL. The MIC (Pseudomonas aeruginosa) was greater than 100 µg/mL, the MIC (Shigella boydii) was greater than 100 µg/mL and the MIC (Klebsiella pneumoniae) was greater than 100 µg/mL. It also gave an MIC (Candida albicans [1]) of 50 µg/mL (≈ 71.4 µM), an MIC (Candida albicans [2]) greater than 100 µg/mL and an MIC (Candida tropicalis) greater than 100 µg/mL. It also gave an MIC (Candida parapsilosis) of 100 µg/mL (≈ 143 µM), an MIC (Cryptococcus neoformans) greater than 100 µg/mL and an MIC (Arthrodermataceae) greater than 100 µg/mL. For the same compound, the MIC (Aspergillus niger) was greater than 100 µg/mL, the MIC (Aspergillus fumigatus) was greater than 100 µg/mL and the IC50 (Plasmodium falciparum) was 9.25 µg/mL (≈ 13.2 µM). It also gave a CC50 at 72 h [3] greater than 100 µg/mL.

In the case of `COc1cc(O)c(C(=O)/C=C/c2ccc(OC)c(OCc3cn(-c4ccc(Cl)cc4)nn3)c2)c(OC)c1`, the MIC (Staphylococcus aureus) is reported as greater than 100 µg/mL, the MIC (Enterococcus faecalis) is reported as 100 µg/mL (≈ 192 µM) and the MIC (Escherichia coli) is reported as 100 µg/mL (≈ 192 µM). The MIC (Pseudomonas aeruginosa) was greater than 100 µg/mL, the MIC (Shigella boydii) was greater than 100 µg/mL and the MIC (Klebsiella pneumoniae) was greater than 100 µg/mL. It also gave an MIC (Candida albicans [1]) of 12.5 µg/mL (≈ 23.9 µM), an MIC (Candida albicans [2]) of 12.5 µg/mL (≈ 23.9 µM) and an MIC (Candida tropicalis) of 6.25 µg/mL (≈ 12 µM). The MIC (Candida parapsilosis) was 12.5 µg/mL (≈ 23.9 µM), the MIC (Cryptococcus neoformans) was 12.5 µg/mL (≈ 23.9 µM) and the MIC (Arthrodermataceae) was 12.5 µg/mL (≈ 23.9 µM). The MIC (Aspergillus niger) was 25 µg/mL (≈ 47.9 µM), the MIC (Aspergillus fumigatus) was 25 µg/mL (≈ 47.9 µM) and the IC50 (Plasmodium falciparum) was 11 µg/mL (≈ 21.1 µM). The CC50 at 72 h [3] was greater than 100 µg/mL.

For `COc1cc(O)c(C(=O)/C=C/c2ccc(OC)c(OCc3cn(-c4ccccc4Cl)nn3)c2)c(OC)c1`, the MIC (Staphylococcus aureus) was 25 µg/mL (≈ 47.9 µM), the MIC (Enterococcus faecalis) was 25 µg/mL (≈ 47.9 µM) and the MIC (Escherichia coli) was 50 µg/mL (≈ 95.8 µM). The MIC (Pseudomonas aeruginosa) was 100 µg/mL (≈ 192 µM), the MIC (Shigella boydii) was 12.5 µg/mL (≈ 23.9 µM) and the MIC (Klebsiella pneumoniae) was greater than 100 µg/mL. The MIC (Candida albicans [1]) was 6.25 µg/mL (≈ 12 µM), the MIC (Candida albicans [2]) was 12.5 µg/mL (≈ 23.9 µM) and the MIC (Candida tropicalis) was 6.25 µg/mL (≈ 12 µM). It also gave an MIC (Candida parapsilosis) of 12.5 µg/mL (≈ 23.9 µM), an MIC (Cryptococcus neoformans) of 12.5 µg/mL (≈ 23.9 µM) and an MIC (Arthrodermataceae) of 12.5 µg/mL (≈ 23.9 µM). The MIC (Aspergillus niger) was 12.5 µg/mL (≈ 23.9 µM), the MIC (Aspergillus fumigatus) was 12.5 µg/mL (≈ 23.9 µM) and the IC50 (Plasmodium falciparum) was 8.03 µg/mL (≈ 15.4 µM). For the same compound, the CC50 at 72 h [3] was greater than 100 µg/mL.

`COc1cc(O)c(C(=O)/C=C/c2ccc(OC)c(OCc3cn(-c4ccc(F)cc4Cl)nn3)c2)c(OC)c1` showed an MIC (Staphylococcus aureus) of 100 µg/mL (≈ 185 µM), an MIC (Enterococcus faecalis) greater than 100 µg/mL and an MIC (Escherichia coli) greater than 100 µg/mL. For the same compound, the MIC (Pseudomonas aeruginosa) was greater than 100 µg/mL, the MIC (Shigella boydii) was greater than 100 µg/mL and the MIC (Klebsiella pneumoniae) was greater than 100 µg/mL. For the same compound, the MIC (Candida albicans [1]) was greater than 100 µg/mL, the MIC (Candida albicans [2]) was greater than 100 µg/mL and the MIC (Candida tropicalis) was greater than 100 µg/mL. For the same compound, the MIC (Candida parapsilosis) was greater than 100 µg/mL, the MIC (Cryptococcus neoformans) was greater than 100 µg/mL and the MIC (Arthrodermataceae) was greater than 100 µg/mL. For the same compound, the MIC (Aspergillus niger) was greater than 100 µg/mL, the MIC (Aspergillus fumigatus) was greater than 100 µg/mL and the IC50 (Plasmodium falciparum) was 4.92 µg/mL (≈ 9.11 µM). For the same compound, the CC50 at 72 h [3] was greater than 100 µg/mL.

`COc1cc(O)c(C(=O)/C=C/c2ccc(OCc3cn(-c4ccc(F)cc4F)nn3)c(OCc3cn(-c4ccc(F)cc4F)nn3)c2)c(OC)c1` gave an MIC (Staphylococcus aureus) of 12.5 µg/mL (≈ 17.8 µM), an MIC (Enterococcus faecalis) of 6.25 µg/mL (≈ 8.9 µM) and an MIC (Escherichia coli) of 6.25 µg/mL (≈ 8.9 µM). It also gave an MIC (Pseudomonas aeruginosa) of 12.5 µg/mL (≈ 17.8 µM), an MIC (Shigella boydii) of 6.25 µg/mL (≈ 8.9 µM) and an MIC (Klebsiella pneumoniae) of 12.5 µg/mL (≈ 17.8 µM). For the same compound, the MIC (Candida albicans [1]) was 6.25 µg/mL (≈ 8.9 µM), the MIC (Candida albicans [2]) was 6.25 µg/mL (≈ 8.9 µM) and the MIC (Candida tropicalis) was 12.5 µg/mL (≈ 17.8 µM). It also gave an MIC (Candida parapsilosis) of 12.5 µg/mL (≈ 17.8 µM), an MIC (Cryptococcus neoformans) of 6.25 µg/mL (≈ 8.9 µM) and an MIC (Arthrodermataceae) of 12.5 µg/mL (≈ 17.8 µM). It also gave an MIC (Aspergillus niger) of 25 µg/mL (≈ 35.6 µM), an MIC (Aspergillus fumigatus) of 25 µg/mL (≈ 35.6 µM) and an IC50 (Plasmodium falciparum) of 8.86 µg/mL (≈ 12.6 µM). The CC50 at 72 h [3] was greater than 100 µg/mL.

In the case of `COc1cc(OC)c2c(=O)cc(-c3ccc(OCc4cn(-c5ccc(F)cc5Cl)nn4)c(OC)c3)oc2c1`, the MIC (Staphylococcus aureus) is reported as 50 µg/mL (≈ 92.9 µM), the MIC (Enterococcus faecalis) is reported as greater than 100 µg/mL and the MIC (Escherichia coli) is reported as 50 µg/mL (≈ 92.9 µM). It also gave an MIC (Pseudomonas aeruginosa) greater than 100 µg/mL, an MIC (Shigella boydii) of 50 µg/mL (≈ 92.9 µM) and an MIC (Klebsiella pneumoniae) greater than 100 µg/mL. The MIC (Candida albicans [1]) was 12.5 µg/mL (≈ 23.2 µM), the MIC (Candida albicans [2]) was 12.5 µg/mL (≈ 23.2 µM) and the MIC (Candida tropicalis) was 12.5 µg/mL (≈ 23.2 µM). It also gave an MIC (Candida parapsilosis) of 12.5 µg/mL (≈ 23.2 µM), an MIC (Cryptococcus neoformans) of 12.5 µg/mL (≈ 23.2 µM) and an MIC (Arthrodermataceae) of 25 µg/mL (≈ 46.5 µM). The MIC (Aspergillus niger) was 12.5 µg/mL (≈ 23.2 µM), the MIC (Aspergillus fumigatus) was 12.5 µg/mL (≈ 23.2 µM) and the IC50 (Plasmodium falciparum) was 3.85 µg/mL (≈ 7.16 µM). It also gave a CC50 at 72 h [3] greater than 100 µg/mL.

`COc1cc(O)c(C(=O)/C=C/c2ccc(OCc3cn(-c4ccc(F)cc4F)nn3)c(OC)c2)c(OC)c1` gave an MIC (Staphylococcus aureus) of 12.5 µg/mL (≈ 23.9 µM), an MIC (Enterococcus faecalis) of 12.5 µg/mL (≈ 23.9 µM) and an MIC (Escherichia coli) of 6.25 µg/mL (≈ 11.9 µM). It also gave an MIC (Pseudomonas aeruginosa) of 12.5 µg/mL (≈ 23.9 µM), an MIC (Shigella boydii) of 6.25 µg/mL (≈ 11.9 µM) and an MIC (Klebsiella pneumoniae) of 12.5 µg/mL (≈ 23.9 µM). The MIC (Candida albicans [1]) was greater than 100 µg/mL, the MIC (Candida albicans [2]) was 50 µg/mL (≈ 95.5 µM) and the MIC (Candida tropicalis) was greater than 100 µg/mL. It also gave an MIC (Candida parapsilosis) of 25 µg/mL (≈ 47.8 µM), an MIC (Cryptococcus neoformans) of 50 µg/mL (≈ 95.5 µM) and an MIC (Arthrodermataceae) greater than 100 µg/mL. For the same compound, the MIC (Aspergillus niger) was greater than 100 µg/mL, the MIC (Aspergillus fumigatus) was greater than 100 µg/mL and the IC50 (Plasmodium falciparum) was 3.58 µg/mL (≈ 6.84 µM). The CC50 at 72 h [3] was greater than 100 µg/mL.
